Screens from PubChem BioAssay.
Compounds with a hit are over-represented: about 3.6% of the library has one in this group of screens.
NadD inh: blocks S. aureus nicotinate mononucleotide adenylyltransferase | AID 602399 | purified NadD enzyme, colorimetric absorbance read-out | hit rate 0.78% among 360,000 | inhibition, % at 20 µM; in the data active = inhibition above about 26%
SENP1 FRET inh: SENP1 (human) catalytic domain inhibition | recombinant SENP1 catalytic domain, CyPet-SUMO1-YPet FRET cleavage | hit rate 0.21% among 360,000 | inhibition, % at 10 µM | AID 624204;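 active = inhibition at least 30% at 10 µM, raw YFP signal under a set limit, fluorescence ratio 0.5 to 1.5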;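 note: 0% = enzyme with DMSO and 100% = no enzyme wells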
Target sequence (Q9P0U3 419-644 limits assumed): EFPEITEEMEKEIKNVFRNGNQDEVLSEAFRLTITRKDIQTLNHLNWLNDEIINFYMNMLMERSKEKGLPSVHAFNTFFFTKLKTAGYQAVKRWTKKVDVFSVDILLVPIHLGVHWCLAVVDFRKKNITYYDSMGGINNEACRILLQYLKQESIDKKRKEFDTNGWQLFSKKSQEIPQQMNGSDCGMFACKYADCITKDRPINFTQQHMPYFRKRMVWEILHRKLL
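System: Recombinant human SENP1 catalytic domain, His6-tagged | Incubation: Enzyme reaction for 50 min at room temperature, dark | Medium: Tris pH 8 with BME, BSA, NP40 and catalase | Also added: 25 nM SUMO1 FRET substrate | Compound: 10 µM single point, 0.5% DMSO | Measured by: FRET fluorescence in CFP and YFP emission channels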
GRIN3A LBD mod: NR3A (human) ligand-binding domain modulation. hit rate 2.5% among 340,000. NR3A LBD differential scanning fluorimetry, Tm shift; 0% = protein alone, 100% = glycine-bound protein. Tm shift relative to glycine control, % at 25 µM;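 active = melting temperature shift of at least 10% of the positive control shift, at one fixed dose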
ATG4B inh: blocks human ATG4B protease cleavage of LC3 substrate. inhibition, % at 8.33 µM. hit rate 0.51% among 340,000. ATG4B cleavage of LC3-PLA2, NBD-HPC fluorescence, 1 h. AID 504462. Q9Y4P1; in the data active = inhibition above about 40%
UCH37 inh: inhibitors of human deubiquitinating enzyme UCH37; AID 588478; hit rate 0.33% among 330,000; purified proteasome/UCH37, Ub-AMC cleavage fluorescence; inhibition, % (no concentration beside the values); Q9Y5K5;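 active = mean inhibition over replicate wells above about 20%, limit read from the data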;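 note: 0% = compound-free wells with enzyme and 100% = wells lacking proteasome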
Target sequence (Q9Y5K5 whole entry, looked up): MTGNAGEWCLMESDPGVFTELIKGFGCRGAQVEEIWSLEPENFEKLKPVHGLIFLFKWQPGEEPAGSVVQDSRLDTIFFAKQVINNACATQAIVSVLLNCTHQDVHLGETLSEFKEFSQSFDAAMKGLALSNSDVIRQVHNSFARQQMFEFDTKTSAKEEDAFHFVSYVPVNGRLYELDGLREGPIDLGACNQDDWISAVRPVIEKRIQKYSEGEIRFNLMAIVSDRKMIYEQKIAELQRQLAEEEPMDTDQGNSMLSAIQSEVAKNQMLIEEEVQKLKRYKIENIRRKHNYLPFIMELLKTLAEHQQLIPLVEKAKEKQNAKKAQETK
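System: Proteasome-associated human UCH37 deubiquitinase; Input: 0.15 nM proteasome in added enzyme buffer; Also added: Ub-AMC substrate from 1 µM stock; Incubation: 30 min compound-proteasome preincubation then 25 min substrate reaction, room temperature; Detection: fluorescence, ex 355 nm, em 460 nm; Read-out: % inhibition of Ub-AMC cleavage fluorescence; Benchmarks: no-proteasome and no-compound wells.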
ATG4B conf: confirmation of human ATG4B inhibitors; shares compounds with ATG4B inh; ATG4B protease fluorescent substrate cleavage assay; inhibition, % at 8.33 µM; hit rate 92% among 320; in the data active = inhibition above about 39%
PLA2 ctr: PLA2 (human) inhibition in ATG4B counter-screen. shares compounds with ATG4B inh. inhibition, % at 8.33 µM. purified PLA2, NBD-C6-HPC fluorescence, 45 min. hit rate 66% among 1,600; in the data active = inhibition above about 50%
* marks the source's active call; other numbers are inactive results; . = no result shown.

SMILES	NadD inh	SENP1 FRET inh	GRIN3A LBD mod	ATG4B inh	UCH37 inh	PLA2 ctr	others
COC(=O)c1cc(NC(=O)c2ccc(-c3ccccc3)cc2)ccc1Cl	-10	2	5	7	-1	.
COCCNS(=O)(=O)c1ccc2c3c(cccc13)C(=O)N2C	-2	-25	1	-4	-100	.
CCNc1ccc(C(=O)NN=Cc2c(C)nn(-c3ccccc3)c2N2CCCC2)cc1[N+](=O)[O-]	.	.	.	.	7	.
CCC(O)(CC)C(=O)N(Nc1ccc(C)cc1)c1ccc(C)cc1	-7	1	0	-3	2	.
CCCCNc1cc(NC(C)=O)cc2cc(OC)c(OC)cc12	1	3	-3	-10	-15	.
COc1ccc(OC)c2sc(NC(=O)c3ccc(Cl)s3)nc12	2	-2	-5	-12	-12	.
CC(C)CSC1=NSC2=NC(=O)/C(=C\c3coc4ccccc4c3=O)C(=N)N12	25	-28	7	50*	-12	53*
Cc1cc(C)cc(OCC(=O)NN=Cc2cn(C)nc2C)c1	.	.	.	.	1	.
CCn1nc(C)c(CN2CCC(n3nccc3NC(=O)Cc3ccccc3)CC2)c1C	-9	0	14*	16	3	.
CN1CCc2c(sc(N=Cc3cccs3)c2C(N)=O)C1	.	.	.	.	-28	.
CCOC(=O)c1sc2ccccc2c1NC(=O)c1coc2ccccc2c1=O	-3	3	-1	53*	1	43
S=c1[nH]nc(-c2ccccc2)n1/N=C/c1ccc(-c2ccccc2Cl)o1	15	2	8	42*	.	58*
CC(C)c1ccc(NC(=O)c2ccc(NC3=NC4CS(=O)(=O)CC4S3)cc2)cc1 (configuration not stated)	21	2	16*	-20	5	.
Nc1cc2c3c(cccc3c1)C(=O)N(CCN1CCCC1)C2=O	6	38	0	0	6	.
O=C(CNc1ccccc1)NN=Cc1cn(-c2ccccc2)nc1-c1ccccc1	.	.	.	.	0	.
CN(Cc1c(C(=O)NN=Cc2ccccc2)nnn1-c1nonc1N)C1CCCCC1	.	.	.	.	0	.
Cc1ccc(OCc2nnc(SCC(=O)c3ccccc3)n2-c2ccccc2)cc1	6	3	-1	74*	6	78*
CCc1oc2ccccc2c1C(=O)c1cc(Br)c(O)c(Br)c1	5	1	-13	96*	5	96*
CN(C)Cc1c(C(=O)NN=Cc2cccs2)nnn1-c1nonc1N	.	.	.	.	8	.
CNC(=O)COC(=O)c1ccccc1Oc1ccccc1	-5	1	-2	1	3	.
O=C(O)c1cc(-c2ccco2)nn1-c1ccc(Cl)cc1	7	-8	-2	43*	-2	17
CSc1ccccc1-n1nnnc1SCC(=O)Nc1ccccc1C	-10	0	14*	9	0	.
COc1ccc(C(C)=O)cc1CSc1nc2ccccc2c(=O)n1-c1ccccc1C	2	-1	-1	53*	1	81*
Cc1[nH]c2ccccc2c1C=NNC(=O)CNC(=O)c1ccc2c(c1)OCO2	.	.	.	.	3	.
O=C(NC[C@@H]1CC[C@@H](Cc2ccc(-c3ccccc3)cc2)O1)Nc1ccc(Br)cc1	2	-1	24*	42*	.	86*
SMILES	NadD inh	SENP1 FRET inh	GRIN3A LBD mod	ATG4B inh	UCH37 inh	PLA2 ctr	others
COC1=CC(=O)C(O)=C(CCCCCCCC=CCCCCCCCC2=C(O)C(=O)C=C(OC)C2=O)C1=O	.	.	.	.	14	.
Cn1c(-c2ccc(Br)o2)nc2ccccc21	6	-4	-8	-11	6	.
Cc1nn(Cc2c(F)c(F)c(F)c(F)c2F)c(C)c1NC(=O)c1cccc(COc2ccc(Cl)cc2)c1	15	1	-1	57*	6	68*
O=C(COc1ccccc1-c1ccccc1)NN=Cc1ccccn1	.	.	.	.	3	.
C[C@@]12CCC=C[C@H]1[C@H](c1ccc3ccccc3c1)N(Cc1ccccc1)C2=O	-5	-1	0	17	1	.
COc1cccc(C=NNC(=O)c2nnn(-c3nonc3N)c2C(C)C)c1	.	.	.	.	5	.
Cc1ccccc1NC1=C/C(=N\S(=O)(=O)c2ccc(C(=O)O)cc2)c2ccccc2C1=O	8	2	-4	59*	94*	28	ATG4B conf=37
O=C(O)c1ccc(N/N=C/c2ccc(OC(=O)c3ccccc3Cl)cc2)cc1	11	-2	-2	94*	.	96*
COc1ccc(C2C(C#N)=C(N)Oc3c2sc2nc(C)cc(C)c32)cc1 (configuration not stated)	17	-1	-2	-3	.	.
Cc1cc(/C=C2\Cc3ccccc3C2=O)c(C)n1-c1ccccc1	17	-29	1	62*	-11	62*
Cn1c(-c2ccc3c(c2)OCO3)cnc1NCc1cccc(Cl)c1	-3	-7	1	52*	3	58*
NC(=O)c1ccc(N2CCN(c3ccccc3F)CC2)c([N+](=O)[O-])c1	1	0	-3	45*	6	50*
Cc1cc(Br)c(OCc2ccc(C(=O)N/N=C3\CC4CC=CC34)cc2)c(Br)c1 (configuration not stated)	21	0	12*	48*	.	49
COc1cccc(CNC(=O)C2CCN(S(=O)(=O)c3ccc4c(c3)CC(C)N4C(=O)C3CC3)CC2)c1 (configuration not stated)	-4	0	0	56*	-1	58*
Oc1ccc(Cl)cc1-c1cc(-c2ccccc2Cl)[nH]n1	-3	-2	10	35	1	.
CC(=NNc1c(Cl)c(Cl)nc(C(=O)O)c1Cl)c1ccc(O)cc1	.	.	.	.	9	.
COc1cccc(C=NNC(=O)CON=C(C)c2cccs2)c1OC	.	.	.	.	-2	.
N=C1/C(=C\c2ccc(OC(=O)c3ccccc3)cc2)C(=O)N=C2SC(N3CCOCC3)=NN12	18	-10	-9	57*	8	76*
COc1c(-c2ccc(O)c(O)c2)oc2cc(O)cc(O)c2c1=O	4	20	16*	-13	2	.
O=C(O)c1cccc(NC(=O)c2ccc(CN3C(=O)c4ccccc4C3=O)cc2)c1	-2	2	-1	-2	1	.
COc1ccc(OCC(=O)NN=C2C=C(C)CC2)cc1	.	.	.	.	-2	.
COc1cc(C(N)=O)cc(Cl)c1OCc1ccccc1	-7	-1	2	60*	2	60*
NC(=O)C1CCCc2c1n(Cc1ccccc1)c1ccccc21 (configuration not stated)	-7	2	1	84*	7	88*
